Bioassay records as filed in PubChem.
The list is not random: actives were taken first. Their share in the collection is about 4%.
SENP1 inh: blocks the human SENP1 SUMO protease catalytic domain; Q9P0U3; recombinant SENP1 catalytic domain, CyPet-SUMO1-YPet FRET cleavage; inhibition, % at 10 µM; 0.21% of 360,000 active;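 active means inhibition at least 30% at 10 µM, raw YFP signal under a set limit, fluorescence ratio 0.5 to 1.5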
Target sequence (Q9P0U3 419-644 limits assumed): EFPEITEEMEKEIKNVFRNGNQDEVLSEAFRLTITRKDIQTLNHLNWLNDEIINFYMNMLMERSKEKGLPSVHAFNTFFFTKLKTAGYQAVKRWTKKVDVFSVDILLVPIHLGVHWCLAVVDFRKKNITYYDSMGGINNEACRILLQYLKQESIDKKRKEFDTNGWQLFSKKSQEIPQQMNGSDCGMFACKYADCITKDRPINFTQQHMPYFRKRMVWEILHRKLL
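Assay system: hSENP1 catalytic domain, recombinant. Amount: SENP1 enzyme, 20 pM final. Schedule: 50 min reaction, RT, dark. Technique: FRET, CFP and YFP emission. Control set: no-enzyme wells low, DMSO-plus-enzyme wells high control.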
Arr AP2 block: inhibitors of human beta-arrestin and AP2 interaction; 0.31% of 340,000 active; FITC-arrestin peptide / GST-AP2 beads, flow cytometry; AP2 beta2 appendage carries R879A mutation; inhibition, % at 10 µM;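 active means inhibition above a set limit, near 3 SD of compounds lacking own fluorescence, cut at about 54% in these data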
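Measured by: flow cytometry, FL1 (488/535 nm); Material: AP2 appendage R879A on GSH beads; Evaluation: percent response; Timing: pre-incubation 12 min, peptide binding 1 h, room temperature; Also added: 50 nM FITC-arrestin peptide; Medium: PBS with 0.05% Tween 20 and 0.1% BSA.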
NR3A LBD binder: NR3A (human) ligand-binding domain modulation; NR3A LBD differential scanning fluorimetry, Tm shift; 0% = protein alone, 100% = glycine-bound protein; Tm shift relative to glycine control, % at 25 µM; 2.5% of 340,000 active; AID 1259313;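 active means melting temperature shift of at least 10% of the positive control shift, at one fixed dose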
FAS-TE inh: inhibitors of human fatty acid synthase thioesterase domain. recombinant FAS-TE, OMFH fluorogenic substrate, fluorescence endpoint. AID 602261. 0.67% of 360,000 active. inhibition, % at 15 µM. P49327;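 active means compounds whose normalised, plate-corrected inhibition of enzyme fluorescence in the single-dose primary screen is 50% or more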
iPSC survival up: hiPSC single-cell survival enhancement; ATPlite luminescence; 100% = ROCK inhibitor wells, 0% = DMSO; survival enhancement, % at 20 µM; 0.044% of 360,000 active; in the data active means survival enhancement above about 18%;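 further: cells exposed to compounds for 16 hours before the ATP read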
H9c2 protect: protects H9c2 cardiomyocytes from peroxide injury. 0.63% of 360,000 active. H2O2 injury protection, ATPLite, 2 h. protection from H2O2 cell death, % at 20 µM;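 active means compounds giving at least 50% protection of heart cells from peroxide-induced death in the single-dose screen, raw or plate-pattern-corrected value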
Arr AP2 CP1: inhibitors of human beta-arrestin and AP2 interaction | 2% of 1,300 active | GST-AP2 beads, FITC arrestin peptide binding, flow cytometry; GST-fused beta2-adaptin appendage, R879A mutant | inhibition, % at 10 µM | shares compounds with Arr AP2 block;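 active means inhibition above a set limit, roughly 3 SD of non-fluorescent compound noise, cut at about 38% in these data; inactive means inhibition at or below that limit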;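 further: loss of bead fluorescence from 50 nM FITC arrestin peptide bound to appendage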
GST GSH counter: counter-screen for beta-arrestin AP2 inhibitors: GST-GSH bead binding; shares compounds with Arr AP2 block; GST-fluorescein binding to GSH beads, fluorescence; inhibition, % at 10 µM; 2% of 1,300 active;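 active means inhibition above 50%, about 3 SD of the inhibition seen with non-fluorescent compounds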;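 further: fluorescein maleimide labelled GST captured on 4 micron glutathione beads; higher means more loss of bead fluorescence from quenching or blocked binding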
Each line names hits and unclear results; the compound was inactive in the other large screens (follow-up assays come after a bar, where shown).

CC(OC(=O)Cn1[nH]c(=O)c2ccccc2c1=O)C(=O)Nc1ccc(F)cc1Cl (centres undefined)	H9c2 protect 67.0
COc1cc(C)ccc1S(=O)(=O)NC(=O)C1(C)CCN1C(=O)Cc1ccc(C(C)(C)C)cc1 (centres undefined)	none (no result: Arr AP2 block, NR3A LBD binder)
CCN(CC)C(=O)Nc1c(C)n(C)n(-c2ccccc2)c1=O	Arr AP2 block 65.0 | Arr AP2 CP1 inactive | GST GSH counter inactive
COc1ccc(C(Nc2cc(C)ccn2)c2ccc3ccc(C)nc3c2O)cc1 (centres undefined)	H9c2 protect 62
CC1(C(=O)NS(=O)(=O)c2cccc(Cl)c2)CCN1C(=O)CCc1cccs1 (centres undefined)	none (no result: Arr AP2 block, NR3A LBD binder)
COc1cc2c(cc1NC(=O)CN(C)Cc1cccc(OC)c1OC)oc1ccccc12	none | Arr AP2 CP1 inactive | GST GSH counter inactive
CCn1c(=O)n(CC)c2cc(N3CCCC3)c(NC(=O)c3c(F)cccc3F)cc21	none | Arr AP2 CP1 inactive | GST GSH counter inactive
COc1cc([N+](=O)[O-])cc(/C=N/NC(=O)Cn2nccc2C)c1O	none
COc1ccc(OC)c(NC(=O)CSc2nnc(CCCO)n2-c2ccccc2)c1	Arr AP2 block 90 | Arr AP2 CP1 inactive | GST GSH counter inactive
N#C/C(=C\c1cccc2ccccc12)c1nn(-c2ccccc2)c(N)c1C#N	none (no result: SENP1 inh, Arr AP2 block, FAS-TE inh, iPSC survival up, H9c2 protect)
COc1cc(C(=O)OCCNC(=O)c2cccnc2)cc(OC)c1OC	Arr AP2 block 58.3 | Arr AP2 CP1 inactive | GST GSH counter inactive
CCOC(=O)Cn1c(=O)oc2cc(S(=O)(=O)Nc3cc(OCC)ccc3OCC)ccc21	Arr AP2 block 56.9 | Arr AP2 CP1 inactive | GST GSH counter inactive
c1ccc(-c2csc(Nc3cccnc3)n2)cc1	none
CN(C)CCNc1ccc2nnn3c4ccc(O)cc4c(=O)c1c23	none
COc1ccc(NS(=O)(=O)c2ccc(OC)c(NC(=O)CCC3CCCCC3)c2)cc1	NR3A LBD binder 22
O=C(c1ccc(Cl)c(Cl)c1)N1CCC(=O)N([C@H](COCc2ccc(Cl)cc2)Cc2ccccc2)CC1	none (no result: Arr AP2 block, NR3A LBD binder, H9c2 protect)
CCn1cc(/C=C(\NC(=O)c2ccccc2)C(=O)N2CCOCC2)c2ccccc21	Arr AP2 block 55 | Arr AP2 CP1 inactive | GST GSH counter inactive
O=C(Nc1cccc(F)c1)c1cc(S(=O)(=O)N2CCOCC2)ccc1N1CCCC1	none | Arr AP2 CP1 inactive | GST GSH counter inactive
CCOC(=O)c1ccccc1NC(=O)c1nc2nccc(C)n2n1	Arr AP2 block 98 | Arr AP2 CP1 inactive | GST GSH counter inactive
Cn1c(N)c(C(=O)COC(=O)c2cccc(S(=O)(=O)N3CCCCC3)c2)c(=O)n(C)c1=O	none
CS(=O)(=O)c1ccc(C(=O)Nc2nc(-c3ccco3)c(-c3ccco3)s2)cc1	NR3A LBD binder 19
CCCC1NC(=O)c2cc3ccccc3cc2-n2c1nc1cc(F)ccc1c2=O (centres undefined)	none (no result: Arr AP2 block, NR3A LBD binder)
CCn1c(=O)n(CC)c2cc(N3CCCC3)c(NC(=O)c3ccc(F)cc3)cc21	none | Arr AP2 CP1 inactive | GST GSH counter inactive
COc1ccc(Cn2c(=O)[nH]c3cc(C(=O)NCCc4ccc(S(N)(=O)=O)cc4)ccc3c2=O)cc1	Arr AP2 block 110 | Arr AP2 CP1 inactive | GST GSH counter inactive
COc1ccc(C(O)c2nc(-c3ccc(OC)c(OC)c3)cs2)cc1 (centres undefined)	none (no result: Arr AP2 block, NR3A LBD binder)
Cc1ccc(S(=O)(=O)Nc2ccccc2NS(=O)(=O)c2ccc(C)cc2)cc1	none (no result: Arr AP2 block, NR3A LBD binder)
Cc1ccc(-c2n[nH]c(=S)c3ccccc23)cc1S(=O)(=O)NCC1CCCO1 (centres undefined)	none
COc1cccc(CNC(=O)c2cc(S(=O)(=O)N3CCOCC3)ccc2N2CCCC2)c1	none | Arr AP2 CP1 inactive | GST GSH counter inactive
CCN(CC)C(=S)NC(=O)c1cc(OC)c(OC)c(OC)c1	Arr AP2 block 56.5 | Arr AP2 CP1 inactive | GST GSH counter inactive
CCNC(=O)OCCC12CC3CC(CC(C3)C1)C2	none
O=C(CCSCCC(=O)Nc1c(F)c(F)c(F)c(F)c1F)Nc1c(F)c(F)c(F)c(F)c1F	Arr AP2 block 58.1 | Arr AP2 CP1 inactive | GST GSH counter inactive
Cc1nc(C)c(C(=O)O)c(-c2cccs2)c1C(=O)O	Arr AP2 block 74.3 | Arr AP2 CP1 inactive | GST GSH counter inactive
CC1=C(C(=O)N2CCCCCC2)CC(CC(=O)NCCc2ccccn2)C(=O)N1CCCN1CCCC1=O (centres undefined)	none (no result: Arr AP2 block, NR3A LBD binder, H9c2 protect)
CCCCc1c(-c2ccccc2OC)ncn1CCc1ccccc1	none (no result: Arr AP2 block, NR3A LBD binder, H9c2 protect)
O=C(Nc1ccc(F)cc1)Nc1sccc1-c1nc2ccccc2s1	NR3A LBD binder 31
CC1NC(=O)c2cc3ccccc3cc2-n2c1nc1cc(Cl)ccc1c2=O (centres undefined)	none (no result: Arr AP2 block, NR3A LBD binder)
O=C(CN1C(=O)COc2ccccc21)NCCCN1CCCC1	Arr AP2 block 64 | Arr AP2 CP1 inactive | GST GSH counter inactive
Cc1ccc(NC(=O)CN(C)C(=O)c2cccc(S(=O)(=O)N3CCc4ccccc43)c2)cc1	none
CN(/N=C/c1ccccc1Cl)c1ncc(Cl)cc1C(F)(F)F	none
O=C(O)[C@H]1CC=C[C@H]2CCN(Cc3ccc(Cl)c(Cl)c3)C(=O)[C@@H]12	Arr AP2 block 67 | Arr AP2 CP1 inactive | GST GSH counter inactive
CCCCn1c(N)c(NCCC(C)C)c(=O)[nH]c1=O	none
COc1cc(OC)cc(C(=O)NCC(=O)OCc2nc3ccccc3s2)c1	Arr AP2 block 55.4 | Arr AP2 CP1 inactive | GST GSH counter inactive
CCCNC(=O)C1(C)CCN(C(=O)c2sccc2C)C1 (centres undefined)	none (no result: Arr AP2 block, NR3A LBD binder)
CCOc1ccccc1C(=O)N[C@H](C(=O)Nc1cc(S(=O)(=O)N(C)C)ccc1OC)C(C)C	none
CCOc1ccc(C(=O)Nc2cc3c(cc2N2CCCC2)n(CC)c(=O)n3CC)cc1OCC	none | Arr AP2 CP1 inactive | GST GSH counter inactive
NC(=O)c1cc2c(s1)-c1cc(Cl)ccc1SC2	NR3A LBD binder 47
